Published values collected from several papers.
Protocols differ between the studies behind these lines.
ABL1 T315I non-phosphorylated: Tyrosine-protein kinase ABL1, non-phosphorylated (ABL1, Homo sapiens, UniProt P00519, T315I)
ABL1 H396P phosphorylated: Tyrosine-protein kinase ABL1, phosphorylated (ABL1, Homo sapiens, UniProt P00519, H396P)
ABL1 Y253F: Tyrosine-protein kinase ABL1 (ABL1, Homo sapiens, UniProt P00519, Y253F)
ABL1 phosphorylated: Tyrosine-protein kinase ABL1, phosphorylated (ABL1, Homo sapiens, UniProt P00519)
ABL1 Y253F phosphorylated: Tyrosine-protein kinase ABL1, phosphorylated (ABL1, Homo sapiens, UniProt P00519, Y253F)
ABL1 non-phosphorylated: Tyrosine-protein kinase ABL1, non-phosphorylated (ABL1, Homo sapiens, UniProt P00519)
ABL1 Q252H phosphorylated: Tyrosine-protein kinase ABL1, phosphorylated (ABL1, Homo sapiens, UniProt P00519, Q252H)
ABL1 F317L non-phosphorylated: Tyrosine-protein kinase ABL1, non-phosphorylated (ABL1, Homo sapiens, UniProt P00519, F317L)
ABL1 F317L phosphorylated: Tyrosine-protein kinase ABL1, phosphorylated (ABL1, Homo sapiens, UniProt P00519, F317L)
ABL1 T315I: Tyrosine-protein kinase ABL1 (ABL1, Homo sapiens, UniProt P00519, T315I)
ABL1 Q252H non-phosphorylated: Tyrosine-protein kinase ABL1, non-phosphorylated (ABL1, Homo sapiens, UniProt P00519, Q252H)

O=C(NCCCN1CCOCC1)c1ccc(Nc2nccc(-c3cc4ccccc4s3)n2)cc1
remaining binding (ABL1 T315I non-phosphorylated; binding, competition with immobilised ligand; 1 µM): 19%

C[C@@H](c1ccc(-n2cnc3c(N)ncnc32)cc1)N1CCc2nn(C)c(Cc3ccccc3)c2C1=O
remaining binding (ABL1 H396P phosphorylated; binding, competition with immobilised ligand; 0.1 µM): 79%

C[C@@H]1CCN(c2nccc(-c3cnn4ncccc34)n2)C1
remaining binding (ABL1 Y253F; binding; 1 µM): 88%

COc1cnc(Nc2cccc(S(N)(=O)=O)c2)nc1N1CCN(c2ccccc2)CC1
remaining binding (ABL1 phosphorylated; binding, competition with immobilised ligand; 1 µM): 79%

C[C@@H]1CN(c2cc(-c3n[nH]c4ccc(OC5(C)CC5)cc34)ncn2)C[C@H](C)O1
remaining binding (ABL1 Y253F phosphorylated; cell-free assay, competition with immobilised ligand; 0.1 µM): 66%

COc1ncc2cc3ccccc3nc2c1C#N
remaining binding (ABL1 non-phosphorylated; cell-free assay, competition with immobilised ligand; 5 µM): 100%

O=C(O)[C@H]1[C@H](Cn2nnc3ccccc3c2=O)CC[C@@H]1C(=O)c1ccc(OCCC2CCOCC2)cc1
remaining binding (ABL1 non-phosphorylated; cell-free assay, competition with immobilised ligand; 1 µM): 80%

F[C@@H]1CCN(c2nccc(-c3cnn4ncccc34)n2)C1
remaining binding (Tyrosine-protein kinase ABL1 (ABL1, Homo sapiens, UniProt P00519, F317L); binding; 1 µM): 100%

O=C(Nc1c[nH]nc1C(=O)NC1CCNCC1)c1cc(F)cc(F)c1
remaining binding (ABL1 Q252H phosphorylated; binding, competition with immobilised ligand; 1 µM): 99%

COc1ccnn2ncc(-c3ccnc(N(C)C)n3)c12
remaining binding (ABL1 phosphorylated; binding; 1 µM): 73%

CNCc1ccccc1-c1csc([C@@H](C)Nc2nc(C)nc3cc(OC)c(OC)cc23)c1
remaining binding (Tyrosine-protein kinase ABL1, non-phosphorylated (ABL1, Homo sapiens, UniProt P00519, F317I); binding, competition with immobilised ligand; 1 µM): 100%

CC1CCCN1c1nccc(-c2cnn3ncccc23)n1 (centres unmarked)
remaining binding (Tyrosine-protein kinase ABL1 (ABL1, Homo sapiens, UniProt P00519, M351T); binding; 1 µM): 98%

N#CC1(c2ccccn2)CCN(Cc2cc(C(=O)N3CCCC3)c(=O)n3ccccc23)CC1
remaining binding (ABL1 Q252H phosphorylated; cell-free assay, competition with immobilised ligand; 1 µM): 90%

COc1cnc(Nc2cccc(S(N)(=O)=O)c2)nc1N1CCN(c2ccccc2)C(=O)C1
remaining binding (Tyrosine-protein kinase ABL1, phosphorylated (ABL1, Homo sapiens, UniProt P00519, E255K); binding, competition with immobilised ligand; 1 µM): 86%

O=C(NCC1CCOCC1)c1n[nH]cc1NC(=O)c1c(F)cccc1F
remaining binding (ABL1 F317L non-phosphorylated; binding, competition with immobilised ligand; 1 µM): 88%

O=C(c1ccc(Nc2nccc(-c3cc4ccccc4s3)n2)cc1)N1CCC(N2CCCC2)CC1
remaining binding (ABL1 F317L phosphorylated; binding, competition with immobilised ligand; 1 µM): 100%

N[C@@H]1CCN(c2nccc(-c3cnn4ncccc34)n2)C1
remaining binding (ABL1 T315I; binding; 1 µM): 95%

c1cncc(-c2cccc(Nc3nccc(NC4CCCCC4)n3)c2)c1
remaining binding (ABL1 Y253F phosphorylated; binding, competition with immobilised ligand; 10 µM): 12%

CC(C)(O)c1cncc(-c2nc3ccc(F)cc3n2C2CC2)c1
remaining binding (ABL1 Q252H non-phosphorylated; cell-free assay, competition with immobilised ligand; 1 µM): 89%

Nc1ncc2c(n1)-c1c([nH]c3ccc(C#CC4CC4)cc13)CCCC2
remaining binding (ABL1 Y253F phosphorylated; binding, competition with immobilised ligand; 1 µM): 95%

CNC(=O)[C@@H]1CC[C@@H](n2c(-c3ccc4cnccc4c3)nc3ccc(C(=O)NCc4cccc(C(N)=O)c4)cc32)C1
remaining binding (ABL1 H396P phosphorylated; binding, competition with immobilised ligand; 1 µM): 100%

Nc1c(C(=O)NCc2ccc(C(=O)NCCCC3CCCCC3)cc2)cnn1-c1ccccc1
remaining binding (ABL1 Q252H non-phosphorylated; cell-free assay, competition with immobilised ligand; 0.1 µM): 87%

CN(c1nccc(-c2cnn3ncccc23)n1)C1CC1
remaining binding (ABL1 Y253F; binding; 1 µM): 100%

C=CC(=O)N1CCC(C(=O)NCC(=O)N2CCN(c3nc(-c4cnc(N)nc4C(F)F)nc(N4CCOCC4)n3)CC2)CC1
remaining binding (ABL1 F317L non-phosphorylated; binding, competition with immobilised ligand; 1 µM): 90%

O=C(NCCCN1CCOCC1)c1ccc(Nc2ncc(Cl)c(-c3ccc(Cl)s3)n2)cc1
remaining binding (ABL1 Y253F phosphorylated; binding, competition with immobilised ligand; 1 µM): 38%

C[C@@H]1CN(c2cc(-c3nn(C)c4ccc(OC5(C)CC5)cc34)ncn2)C[C@H](C)O1
remaining binding (Tyrosine-protein kinase ABL1, phosphorylated (ABL1, Homo sapiens, UniProt P00519, F317I); binding; 1 µM): 75%

O=C(c1ccc(Nc2ncc(Cl)c(-c3cc4ccccc4s3)n2)cc1)N1CCC(N2CCCC2)CC1
remaining binding (ABL1 F317L phosphorylated; binding, competition with immobilised ligand; 1 µM): 54%

CCN1CCN(Cc2ccc(C(=O)Nc3ccc(C)c(Oc4ccc5c(c4)CC(=O)N5)c3)cc2C(F)(F)F)CC1
remaining binding (Tyrosine-protein kinase ABL1, phosphorylated (ABL1, Homo sapiens, UniProt P00519, M351T); binding, competition with immobilised ligand; 1 µM): 55%

O=C(c1ccc(Nc2ncc(Cl)c(-c3ccc(Cl)s3)n2)cc1)N1CCC(N2CCCC2)CC1
remaining binding (Tyrosine-protein kinase ABL1, non-phosphorylated (ABL1, Homo sapiens, UniProt P00519, H396P); binding, competition with immobilised ligand; 1 µM): 0.35%

CC(=O)N1CCC(c2ccc(C(=O)NC3=NCCN3)cc2C(F)(F)F)CC1
remaining binding (ABL1 F317L phosphorylated; cell-free assay, competition with immobilised ligand; 1 µM): 95%

Cc1cnc(Nc2ccc(C(=O)N3CCC(N4CCCC4)CC3)cc2)nc1-c1cc2ccccc2s1
remaining binding (ABL1 T315I non-phosphorylated; binding, competition with immobilised ligand; 1 µM): 0.1%

CN(C)c1nccc(-c2cnn3ncccc23)n1
remaining binding (ABL1 T315I; binding; 1 µM): 80%
